We go through one compound from ChEMBL document CHEMBL1125195, “Novel compounds possessing potent cAMP and cGMP phosphodiesterase inhibitory activity. Synthesis and cardiovascular effects of a series of imidazo[1,2-a]quinoxalinones and imidazo[1,5-a]quinoxalinones and their aza analogues” (J Med Chem, 1991).

One may read the EC50 as the concentration at which the effect is half-maximal. High values mean a less potent agent, low ones a more potent agent. One may read the IC50 as the concentration that gives 50% inhibition. A low value points to greater potency in that assay.

Experiment [1] is described as follows: In vitro increase in contractile force in ferret papillary muscle strips. In kind it is functional, Mustela putorius furo, Muscle tissue. The method in brief: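 Ferret papillary muscle; value is drug concentration (μM) giving a 20% rise in contractile force. Mean of at least two determinations, ranges within ±10%. Inotropic effect also tested with 1 μM propranolol co-administered. NR means not reached at 100 μM.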

Experiment [2] relates to Canis familiaris. In words: Percent change in heart rate after intravenous administration in anesthetized dogs at 0.1 mg/kg (NC<10%). In kind it is functional, organism-based. More on the design: dose 0.1 mg/kg. The following applies: Canis lupus familiaris.
Experiment [3] relates to Canis familiaris. In words: Percent change in heart rate after intravenous administration in anesthetized dogs at 1.0 mg/kg. In kind it is functional, Canis lupus familiaris.
The subject of experiment [4] is Canis familiaris. In words: Percent change in left ventricle contractile force in anesthetized dogs after intravenous administration at 0.1 mg/kg. In kind it is functional, Canis lupus familiaris, Heart left ventricle.
The species named for experiment [5] is Canis familiaris. In words: In vitro vascular relaxation in canine mesenteric veins precontracted with phenylephrine. The format is functional. The following applies: Canis lupus familiaris, Mesenteric vein. In a few lines:
(§1)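 Isolated vessels in warm PSS. Arteries constricted with prostaglandin F2α, veins with phenylephrine. Cumulative drug challenges, each added after relaxation plateaued. Delta force is expressed as % of agonist actual force (total minus basal) and as % of maximal relaxation. EC50 is found by linear interpolation between the points bracketing 50% relaxation. Afterwards tissues were rinsed every 10 min, reconstricted, and challenged with acetylcholine (arteries) or thrombin (veins).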

Experiment [6] concerns Canis familiaris. In words: Percent change in mean arterial blood pressure after intravenous administration in anesthetized dogs at 0.3 mg/kg. The format is functional, Canis lupus familiaris.
The species entered for experiment [7] is Canis familiaris. Kind of experiment: In vitro vascular relaxation in canine coronary arteries precontracted with prostaglandin F2alpha. The format is functional. The following applies: Canis lupus familiaris. In a few lines: as §1
Experiment [8] has as its system Canis familiaris. In words: Percent change in heart rate after intravenous administration in anesthetized dogs at 0.3 mg/kg. The format is functional, Canis lupus familiaris.
Experiment [9] can be described thus: Inhibition of crude cAMP phosphodiesterase from canine […]. The arrangement: species or system Canis lupus familiaris. In a few lines:
(§2)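 Crude homogenates: cAMP PDE from canine cardiac tissue, cGMP PDE from canine thoracic aorta. Value is drug concentration (μM) giving 50% inhibition. Mean of at least three determinations, ranges within ±10%.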

The subject of experiment [10] is Canis familiaris. Kind of experiment: Percent change in left ventricle contractile force in anesthetized dogs after intravenous administration at 1.0 mg/kg. The format is functional, Canis lupus familiaris, Heart left ventricle.
A short description of experiment [11]: Inhibition of crude cGMP phosphodiesterase from canine thoracic aorta. In kind it is tissue-based, Canis lupus familiaris. In a few lines: as §2
The subject of experiment [12] is Canis familiaris. Kind of experiment: Percent change in left ventricle contractile force in anesthetized dogs after intravenous administration at 0.3 mg/kg. In kind it is functional, Canis lupus familiaris, Heart left ventricle.
Experiment [13] has as its system Canis familiaris. Kind of experiment: Percent change in mean arterial blood pressure after intravenous administration in anesthetized dogs at 0.1 mg/kg. In kind it is functional, Canis lupus familiaris.
For experiment [14], the system named is Canis familiaris. In words: Percent change in mean arterial blood pressure after intravenous administration in anesthetized dogs at 1.0 mg/kg. In kind it is functional, Canis lupus familiaris.

SMILES strings stand for the structures. Bounds are passed on as bounds.

In [1], `CCc1ncc2c(O)nc3cccnc3n12` gave a CFC20 of 0.1 µM. The Delta in the experiment with Canis familiaris [2] is below 10% change from control; in the experiment on Canis familiaris [3] it was 50%; in the experiment on Canis familiaris [4], 31%; with Canis familiaris [6] it was -25%; with Canis familiaris [8] it was 30%; in the experiment with Canis familiaris [10], 76%. In addition, the figures for the Delta with Canis familiaris [12], with Canis familiaris [13] and in the experiment on Canis familiaris [14] were 40%, -17% and -40%, respectively. Besides, the concentration giving a half-maximal response (EC50) in the experiment listed under Canis familiaris [5] is 500 nM; in the experiment listed under Canis familiaris [7], 300 nM. Further, the values for the IC50 in [9] and in experiment [11] were 1000 nM and 7000 nM, respectively.
